From ChEMBL document CHEMBL1141303, “Macrolactins O-R, glycosylated 24-membered lactones from Bacillus sp. AH159-1” (J Nat Prod, 2007)
In brackets after ≈: the same amount, converted by molar mass.

Experiments:
[1] = molecular target: T1, Peptide deformylase (Staphylococcus aureus subsp. aureus Mu50, UniProt P68825); experiment: Inhibition of Staphylococcus aureus peptide deformylase
T1 sequence (P68825 whole entry): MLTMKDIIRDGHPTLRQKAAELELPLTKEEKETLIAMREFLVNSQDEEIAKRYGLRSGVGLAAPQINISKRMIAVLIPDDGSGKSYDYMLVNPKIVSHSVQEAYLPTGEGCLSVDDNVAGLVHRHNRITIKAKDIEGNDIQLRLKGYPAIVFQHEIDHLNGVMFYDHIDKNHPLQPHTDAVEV

[2] = tested on: Staphylococcus aureus; experiment: Antibacterial activity against Staphylococcus aureus RN4220 after 18 hrs by microdilution method; type: functional
Method in brief: (§1)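 Broth microdilution assay. The minimum restrictive concentration (MRC) was taken as the lowest concentration that reduced growth by at least 50%.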

[3] = tested on: Escherichia coli; experiment: Antibacterial activity against Escherichia coli KCTC 1924 after 18 hrs by microdilution method; type: functional; settings: KCTC 1924, 18 h; method in brief: as §1
[4] = tested on: Bacillus subtilis; experiment: Antibacterial activity against Bacillus subtilis KCTC 1021 after 18 hrs by microdilution method; type: functional; method in brief: as §1

| Structure (SMILES) | IC50 [1] [µM] | MRC [2] [µg/mL] | MIC [3] [µg/mL] | MRC [4] [µg/mL] |
| --- | --- | --- | --- | --- |
| C[C@@H]1CCC/C=C/CCC(=O)C[C@@H](O)C/C=C\C=C\[C@@H](O[C@H]2O[C@@H](CO)[C@H](O)[C@@H](O)[C@@H]2O)C/C=C/C=C\C(=O)O1 [MACROLACTIN O] | 53.5 | 100 | 100 (≈ 177 µM) | 100 |
| C[C@@H]1CCC/C=C\C=C\[C@H](O)C[C@@H](O)C/C=C\C=C\[C@@H](O[C@H]2O[C@@H](CO)[C@H](O)[C@@H](O)[C@@H]2O)C/C=C/C=C\C(=O)O1 [MACROLACTIN Q] | 12.1 | 100 | 100 (≈ 177 µM) | 100 |
| C[C@@H]1CCC/C=C/C=C/[C@H](O)C[C@@H](O)C/C=C/C=C/[C@@H](O[C@H]2O[C@@H](CO)[C@H](O)[C@@H](O)[C@@H]2O)C/C=C/C=C\C(=O)O1 [MACROLACTIN R] | 61.5 | 100 | 100 (≈ 177 µM) | 100 |
| CC[C@@H]1CCC/C=C/C=C/[C@H](O)C[C@@H](O)C/C=C\C=C\[C@@H](O[C@H]2O[C@@H](CO)[C@H](O)[C@@H](O)[C@@H]2O)C/C=C/C=C\C(=O)O1 [MACROLACTINN P] | 57.7 | 100 | 100 (≈ 173 µM) | 100 |
